We go through 11 compounds from ChEMBL document CHEMBL1133135, “Grignard-mediated synthesis and preliminary biological evaluation of novel 3-substituted farnesyl diphosphate analogues” (Bioorg Med Chem Lett, 2000).

In the first data set the test system is CC(C)=CCC/C(C)=C/CC/C(=C/COP(=O)(O)OP(=O)(O)O)C1CCCC1. Description: Km for mammalian protein Farnesyltransferase expressed in baculovirus.
The term Km denotes the substrate concentration at which the rate is half of its maximum. In the case of “Protein farnesyltransferase (Homo sapiens) (from UniProt P49354+P49356)”, the Km is 0.102 µM.

Another data set concerns the target Protein farnesyltransferase (Homo sapiens) (UniProt P49354+P49356). Briefly: Relative Vmax for Farnesyltransferase at 10 uM. The data set is classed as protein-complex assay. Put shortly:
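Baculovirus-expressed, purified recombinant mammalian FTase in a continuous fluorometric assay with dansyl-GCVLS-OH peptide cosubstrate, testing each FPP analogue as alternative prenyl donor. Relative Vmax is the Vmax with analogue at 10 μM divided by the Vmax with FPP at 10 μM under the same conditions. Analogue concentrations were checked by phosphate analysis.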
For the compound `CCC(C)/C(=C\COP(=O)(O)OP(=O)(O)O)CC/C=C(\C)CCC=C(C)C` (configuration not stated), the Krel stood at 0.
The same measure, in the same setting: in the case of `CC(C)=CCC/C(C)=C/CC/C(=C/COP(=O)(O)OP(=O)(O)O)C1CCCC1` it was 0.072.
On the same count and under the same terms, the value for `C=C/C(=C\COP(=O)(O)OP(=O)(O)O)CC/C=C(\C)CCC=C(C)C` was 0.521; that for `CC(C)=CCC/C(C)=C/CC/C(=C/COP(=O)(O)OP(=O)(O)O)CC(C)(C)C` was 0.042.
With `CCC/C(=C\COP(=O)(O)OP(=O)(O)O)CC/C=C(\C)CCC=C(C)C`, the Krel stood at 0.078.
The same measure, in the same setting: the value for `CC(C)=CCC/C(C)=C/CC/C(=C/COP(=O)(O)OP(=O)(O)O)C(C)C` was 0.013; that for `C=CC/C(=C\COP(=O)(O)OP(=O)(O)O)CC/C=C(\C)CCC=C(C)C` was 0.053; that for `CC(C)=CCC/C(C)=C/CC/C(=C/COP(=O)(O)OP(=O)(O)O)CC(C)C` was 0.
Turning to `C=C(C)/C(=C\COP(=O)(O)OP(=O)(O)O)CC/C=C(\C)CCC=C(C)C`, the Krel was determined as 0.
Still for that read-out and setting: the value for `CC(C)=CCC/C(C)=C/CC/C(=C/COP(=O)(O)OP(=O)(O)O)c1ccc(F)cc1` was 0.002.

The next data set has as its system CC(C)=CCC/C(C)=C/CC/C(C)=C/COP(=O)(O)OP(=O)(O)O.
For “Protein farnesyltransferase (Homo sapiens) (from UniProt P49354+P49356)”, the Km stood at 0.107 µM.
